Test [1] in a line: Inhibition of human KDM3A catalytic domain expressed in Sf9 cells methyl lysine peptide substrate by AlphaScreen assay. The essentials: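 AlphaScreen activity assay run within the linear range of the reaction. It immunodetects the lysine methylation state of a biotin-conjugated histone peptide product, using Streptavidin- and Protein A-conjugated beads.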
Background: Alpha assays give light when donor and acceptor beads are brought close together.

The target of a further test is Egl nine homolog 1 (Homo sapiens, UniProt Q9GZT9). Kind of test: Inhibition of human PHD2 expressed in Escherichia coli by AlphaScreen assay.
Chain of Egl nine homolog 1 (Q9GZT9 whole entry): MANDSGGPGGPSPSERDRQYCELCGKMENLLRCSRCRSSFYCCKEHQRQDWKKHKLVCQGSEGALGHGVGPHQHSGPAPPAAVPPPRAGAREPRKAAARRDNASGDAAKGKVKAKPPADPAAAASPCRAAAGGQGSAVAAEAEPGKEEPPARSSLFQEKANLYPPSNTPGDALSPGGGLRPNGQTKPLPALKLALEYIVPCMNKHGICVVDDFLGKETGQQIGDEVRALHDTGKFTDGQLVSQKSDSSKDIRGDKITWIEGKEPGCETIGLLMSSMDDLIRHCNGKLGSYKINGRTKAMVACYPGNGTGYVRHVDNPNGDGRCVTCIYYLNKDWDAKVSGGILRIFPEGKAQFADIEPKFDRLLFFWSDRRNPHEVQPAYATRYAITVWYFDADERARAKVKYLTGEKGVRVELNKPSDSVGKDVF
The target of test [2] is Hypoxia-inducible factor 1-alpha inhibitor (Homo sapiens, UniProt Q9NWT6). Kind of test: Inhibition of human FIH expressed in Escherichia coli by MALDI assay.
Chain of Hypoxia-inducible factor 1-alpha inhibitor (Q9NWT6 whole entry): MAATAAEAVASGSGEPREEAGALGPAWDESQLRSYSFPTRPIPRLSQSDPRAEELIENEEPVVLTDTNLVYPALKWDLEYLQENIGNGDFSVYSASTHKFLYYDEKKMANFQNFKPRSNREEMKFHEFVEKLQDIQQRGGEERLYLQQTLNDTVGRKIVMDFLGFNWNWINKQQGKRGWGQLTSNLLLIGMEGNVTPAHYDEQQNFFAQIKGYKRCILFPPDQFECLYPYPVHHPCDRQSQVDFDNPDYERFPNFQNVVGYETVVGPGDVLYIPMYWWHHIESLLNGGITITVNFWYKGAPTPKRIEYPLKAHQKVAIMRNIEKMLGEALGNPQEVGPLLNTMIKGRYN
The target of test [3] is T1, Lysine-specific demethylase 4E (Homo sapiens, UniProt B2RXH2).
T1 sequence (B2RXH2 whole entry): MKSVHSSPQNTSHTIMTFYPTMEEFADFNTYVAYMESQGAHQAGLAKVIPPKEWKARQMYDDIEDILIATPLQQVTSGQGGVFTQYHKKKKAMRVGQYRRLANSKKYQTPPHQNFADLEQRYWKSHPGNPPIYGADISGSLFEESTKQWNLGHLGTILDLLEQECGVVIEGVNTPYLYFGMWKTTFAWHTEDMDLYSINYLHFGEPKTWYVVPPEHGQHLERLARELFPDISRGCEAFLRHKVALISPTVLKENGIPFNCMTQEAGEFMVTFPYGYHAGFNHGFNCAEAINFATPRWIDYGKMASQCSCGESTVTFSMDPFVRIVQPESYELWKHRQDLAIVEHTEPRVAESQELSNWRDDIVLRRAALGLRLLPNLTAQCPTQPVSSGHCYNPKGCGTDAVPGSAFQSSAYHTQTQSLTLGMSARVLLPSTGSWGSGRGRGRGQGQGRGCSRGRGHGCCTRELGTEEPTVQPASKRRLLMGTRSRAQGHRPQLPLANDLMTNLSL
Kind of test: Inhibition of human KDM4E expressed in Escherichia coli using methyl lysine peptide substrate by AlphaScreen assay. The essentials:
(§1)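 AlphaScreen read-out: immunodetection of the lysine methylation state of the biotinylated histone peptide product, captured on streptavidin and Protein A conjugated beads. Reactions were run in the linear range with 2OG near or below its Km.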

In test [4] the target is T2, Lysine-specific demethylase 7A (Homo sapiens, UniProt Q6ZMT4).
T2 sequence (Q6ZMT4 whole entry): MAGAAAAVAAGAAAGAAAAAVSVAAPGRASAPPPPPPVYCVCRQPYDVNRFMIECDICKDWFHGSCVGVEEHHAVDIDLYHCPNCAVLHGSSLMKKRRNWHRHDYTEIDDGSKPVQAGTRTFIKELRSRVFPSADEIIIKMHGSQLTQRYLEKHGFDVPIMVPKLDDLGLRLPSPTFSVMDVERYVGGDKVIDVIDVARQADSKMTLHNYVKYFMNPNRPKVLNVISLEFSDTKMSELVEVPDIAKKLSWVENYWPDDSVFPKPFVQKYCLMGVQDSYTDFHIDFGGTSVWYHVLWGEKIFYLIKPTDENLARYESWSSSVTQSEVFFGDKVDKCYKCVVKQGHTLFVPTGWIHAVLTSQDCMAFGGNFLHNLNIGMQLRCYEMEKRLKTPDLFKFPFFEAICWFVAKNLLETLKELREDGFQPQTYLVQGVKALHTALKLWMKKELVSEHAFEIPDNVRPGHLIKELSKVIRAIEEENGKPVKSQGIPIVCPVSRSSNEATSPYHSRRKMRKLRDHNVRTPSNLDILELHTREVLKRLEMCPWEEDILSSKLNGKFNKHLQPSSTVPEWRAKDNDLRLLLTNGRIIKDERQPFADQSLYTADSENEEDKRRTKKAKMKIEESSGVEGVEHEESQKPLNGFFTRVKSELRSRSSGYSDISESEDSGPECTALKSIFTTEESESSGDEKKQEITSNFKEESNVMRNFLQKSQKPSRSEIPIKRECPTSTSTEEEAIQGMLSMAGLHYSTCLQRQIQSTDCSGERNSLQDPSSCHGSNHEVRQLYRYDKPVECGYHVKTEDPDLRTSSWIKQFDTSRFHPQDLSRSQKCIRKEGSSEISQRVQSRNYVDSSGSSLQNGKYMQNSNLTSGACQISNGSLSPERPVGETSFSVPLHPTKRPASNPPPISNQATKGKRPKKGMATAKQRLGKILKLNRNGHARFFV
Kind of test: Inhibition of human KDM7A catalytic domain expressed in Escherichia coli by MALDI assay.

The target of test [5] is T3, Gamma-butyrobetaine dioxygenase (Homo sapiens, UniProt O75936).
T3 sequence (O75936 whole entry): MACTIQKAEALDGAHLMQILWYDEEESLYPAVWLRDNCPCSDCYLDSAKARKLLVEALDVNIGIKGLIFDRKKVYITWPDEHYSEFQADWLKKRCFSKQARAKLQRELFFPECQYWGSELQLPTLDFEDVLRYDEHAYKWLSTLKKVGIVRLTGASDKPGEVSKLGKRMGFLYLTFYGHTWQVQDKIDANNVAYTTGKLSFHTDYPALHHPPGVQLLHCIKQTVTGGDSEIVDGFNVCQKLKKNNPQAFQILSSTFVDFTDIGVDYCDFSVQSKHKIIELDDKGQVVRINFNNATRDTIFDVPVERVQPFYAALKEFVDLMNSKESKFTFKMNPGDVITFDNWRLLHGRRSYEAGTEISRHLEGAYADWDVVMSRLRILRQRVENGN
As to the kind of experiment: Inhibition of human BBOX1 by fluorescence based assay.

Test [6] concerns the target Lysine-specific demethylase 6B (Homo sapiens, UniProt O15054). As to the kind of experiment: Inhibition of human KDM6B catalytic domain expressed in Escherichia coli using methyl lysine peptide substrate by AlphaScreen assay. The essentials:
as §1

Test [7] deals with Lysine-specific demethylase 5C (Homo sapiens, UniProt P41229). As to the kind of experiment: Inhibition of human KDM5C catalytic domain expressed in Sf9 cells using methyl lysine peptide substrate by AlphaScreen assay. A digest of the protocol: as §1
Chain of Lysine-specific demethylase 5C (P41229 whole entry, the tested form may be a part): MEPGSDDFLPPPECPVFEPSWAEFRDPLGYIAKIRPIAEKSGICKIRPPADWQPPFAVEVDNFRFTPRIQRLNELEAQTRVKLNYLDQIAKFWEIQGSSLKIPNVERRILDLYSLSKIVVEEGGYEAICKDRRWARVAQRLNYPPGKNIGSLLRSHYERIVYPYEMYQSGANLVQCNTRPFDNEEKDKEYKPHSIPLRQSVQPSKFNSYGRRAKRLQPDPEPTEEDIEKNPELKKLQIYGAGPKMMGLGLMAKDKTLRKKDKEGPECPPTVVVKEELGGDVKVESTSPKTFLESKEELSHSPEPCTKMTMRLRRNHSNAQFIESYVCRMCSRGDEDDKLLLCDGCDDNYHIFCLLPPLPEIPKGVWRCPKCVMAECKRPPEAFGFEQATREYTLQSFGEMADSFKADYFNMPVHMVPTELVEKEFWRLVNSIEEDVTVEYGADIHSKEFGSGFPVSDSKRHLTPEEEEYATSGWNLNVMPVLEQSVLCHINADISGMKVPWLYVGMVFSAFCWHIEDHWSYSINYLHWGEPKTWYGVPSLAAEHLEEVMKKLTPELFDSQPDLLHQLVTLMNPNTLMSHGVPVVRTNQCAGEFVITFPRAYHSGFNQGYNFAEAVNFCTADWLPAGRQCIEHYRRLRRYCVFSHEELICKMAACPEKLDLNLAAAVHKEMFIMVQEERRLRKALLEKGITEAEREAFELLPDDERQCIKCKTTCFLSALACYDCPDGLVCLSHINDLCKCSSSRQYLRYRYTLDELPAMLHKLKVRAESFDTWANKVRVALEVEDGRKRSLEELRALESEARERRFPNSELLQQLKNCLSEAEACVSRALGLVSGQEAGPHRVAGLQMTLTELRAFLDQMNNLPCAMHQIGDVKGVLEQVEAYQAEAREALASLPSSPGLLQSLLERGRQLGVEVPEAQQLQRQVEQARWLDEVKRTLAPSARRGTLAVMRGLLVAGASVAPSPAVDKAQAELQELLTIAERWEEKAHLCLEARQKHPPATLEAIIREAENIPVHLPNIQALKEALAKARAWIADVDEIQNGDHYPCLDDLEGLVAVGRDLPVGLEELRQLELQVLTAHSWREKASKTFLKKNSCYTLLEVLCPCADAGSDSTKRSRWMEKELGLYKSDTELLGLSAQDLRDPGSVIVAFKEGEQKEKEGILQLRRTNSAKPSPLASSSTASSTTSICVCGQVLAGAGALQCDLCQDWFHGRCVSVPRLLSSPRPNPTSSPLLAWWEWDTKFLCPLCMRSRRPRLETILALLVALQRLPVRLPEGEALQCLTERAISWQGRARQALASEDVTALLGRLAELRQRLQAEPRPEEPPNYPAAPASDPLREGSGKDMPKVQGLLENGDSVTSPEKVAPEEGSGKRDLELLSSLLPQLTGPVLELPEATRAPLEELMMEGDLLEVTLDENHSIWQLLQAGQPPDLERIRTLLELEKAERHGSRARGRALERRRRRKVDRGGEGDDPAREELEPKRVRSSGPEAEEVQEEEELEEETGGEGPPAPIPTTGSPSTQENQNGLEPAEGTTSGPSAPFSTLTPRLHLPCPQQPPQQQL
Test [8] deals with T4, Lysine-specific demethylase 2A (Homo sapiens, UniProt Q9Y2K7).
T4 sequence (Q9Y2K7 whole entry): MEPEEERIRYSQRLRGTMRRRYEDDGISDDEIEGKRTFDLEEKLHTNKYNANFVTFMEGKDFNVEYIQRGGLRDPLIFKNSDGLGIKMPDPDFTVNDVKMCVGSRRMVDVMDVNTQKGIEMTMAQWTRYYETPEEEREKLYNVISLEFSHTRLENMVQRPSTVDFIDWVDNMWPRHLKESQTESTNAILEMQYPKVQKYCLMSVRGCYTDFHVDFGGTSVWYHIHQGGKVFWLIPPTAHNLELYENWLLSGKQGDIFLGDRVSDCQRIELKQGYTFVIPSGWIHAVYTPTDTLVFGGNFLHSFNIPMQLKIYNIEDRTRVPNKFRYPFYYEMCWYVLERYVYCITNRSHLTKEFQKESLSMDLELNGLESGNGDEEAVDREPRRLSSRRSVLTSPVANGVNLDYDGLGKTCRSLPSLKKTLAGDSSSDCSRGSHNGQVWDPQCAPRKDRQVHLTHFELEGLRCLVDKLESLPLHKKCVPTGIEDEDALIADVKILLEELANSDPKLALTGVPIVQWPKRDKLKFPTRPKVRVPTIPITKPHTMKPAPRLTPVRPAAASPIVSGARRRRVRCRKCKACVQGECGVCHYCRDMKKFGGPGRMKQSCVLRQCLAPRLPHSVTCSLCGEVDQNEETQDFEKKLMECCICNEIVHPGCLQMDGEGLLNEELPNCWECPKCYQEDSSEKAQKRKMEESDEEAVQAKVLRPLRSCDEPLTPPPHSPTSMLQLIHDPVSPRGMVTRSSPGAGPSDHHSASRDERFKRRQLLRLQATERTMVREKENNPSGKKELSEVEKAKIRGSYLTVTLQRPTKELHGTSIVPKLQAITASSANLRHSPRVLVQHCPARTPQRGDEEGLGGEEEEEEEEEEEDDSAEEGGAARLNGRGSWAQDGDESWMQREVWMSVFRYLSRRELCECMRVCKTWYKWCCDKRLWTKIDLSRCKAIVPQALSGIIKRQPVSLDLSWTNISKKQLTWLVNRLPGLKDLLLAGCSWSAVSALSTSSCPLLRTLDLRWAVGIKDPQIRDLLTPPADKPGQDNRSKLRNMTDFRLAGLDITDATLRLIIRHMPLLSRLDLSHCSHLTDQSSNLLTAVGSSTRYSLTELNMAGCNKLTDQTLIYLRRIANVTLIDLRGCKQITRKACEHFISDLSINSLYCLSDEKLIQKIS
Kind of test: Inhibition of human KDM2A expressed in Escherichia coli using methyl lysine peptide substrate by AlphaScreen assay.

Test [9] has as its target Histone lysine demethylase PHF8 (Homo sapiens, UniProt Q9UPP1). As to the kind of experiment: Inhibition of human PHF8 expressed in Escherichia coli using methyl lysine peptide substrate by AlphaScreen assay.

Where only a bound is given, the exact number is not on record here.

Chain of Lysine-specific demethylase 6B (O15054 whole entry, the tested form may be a part): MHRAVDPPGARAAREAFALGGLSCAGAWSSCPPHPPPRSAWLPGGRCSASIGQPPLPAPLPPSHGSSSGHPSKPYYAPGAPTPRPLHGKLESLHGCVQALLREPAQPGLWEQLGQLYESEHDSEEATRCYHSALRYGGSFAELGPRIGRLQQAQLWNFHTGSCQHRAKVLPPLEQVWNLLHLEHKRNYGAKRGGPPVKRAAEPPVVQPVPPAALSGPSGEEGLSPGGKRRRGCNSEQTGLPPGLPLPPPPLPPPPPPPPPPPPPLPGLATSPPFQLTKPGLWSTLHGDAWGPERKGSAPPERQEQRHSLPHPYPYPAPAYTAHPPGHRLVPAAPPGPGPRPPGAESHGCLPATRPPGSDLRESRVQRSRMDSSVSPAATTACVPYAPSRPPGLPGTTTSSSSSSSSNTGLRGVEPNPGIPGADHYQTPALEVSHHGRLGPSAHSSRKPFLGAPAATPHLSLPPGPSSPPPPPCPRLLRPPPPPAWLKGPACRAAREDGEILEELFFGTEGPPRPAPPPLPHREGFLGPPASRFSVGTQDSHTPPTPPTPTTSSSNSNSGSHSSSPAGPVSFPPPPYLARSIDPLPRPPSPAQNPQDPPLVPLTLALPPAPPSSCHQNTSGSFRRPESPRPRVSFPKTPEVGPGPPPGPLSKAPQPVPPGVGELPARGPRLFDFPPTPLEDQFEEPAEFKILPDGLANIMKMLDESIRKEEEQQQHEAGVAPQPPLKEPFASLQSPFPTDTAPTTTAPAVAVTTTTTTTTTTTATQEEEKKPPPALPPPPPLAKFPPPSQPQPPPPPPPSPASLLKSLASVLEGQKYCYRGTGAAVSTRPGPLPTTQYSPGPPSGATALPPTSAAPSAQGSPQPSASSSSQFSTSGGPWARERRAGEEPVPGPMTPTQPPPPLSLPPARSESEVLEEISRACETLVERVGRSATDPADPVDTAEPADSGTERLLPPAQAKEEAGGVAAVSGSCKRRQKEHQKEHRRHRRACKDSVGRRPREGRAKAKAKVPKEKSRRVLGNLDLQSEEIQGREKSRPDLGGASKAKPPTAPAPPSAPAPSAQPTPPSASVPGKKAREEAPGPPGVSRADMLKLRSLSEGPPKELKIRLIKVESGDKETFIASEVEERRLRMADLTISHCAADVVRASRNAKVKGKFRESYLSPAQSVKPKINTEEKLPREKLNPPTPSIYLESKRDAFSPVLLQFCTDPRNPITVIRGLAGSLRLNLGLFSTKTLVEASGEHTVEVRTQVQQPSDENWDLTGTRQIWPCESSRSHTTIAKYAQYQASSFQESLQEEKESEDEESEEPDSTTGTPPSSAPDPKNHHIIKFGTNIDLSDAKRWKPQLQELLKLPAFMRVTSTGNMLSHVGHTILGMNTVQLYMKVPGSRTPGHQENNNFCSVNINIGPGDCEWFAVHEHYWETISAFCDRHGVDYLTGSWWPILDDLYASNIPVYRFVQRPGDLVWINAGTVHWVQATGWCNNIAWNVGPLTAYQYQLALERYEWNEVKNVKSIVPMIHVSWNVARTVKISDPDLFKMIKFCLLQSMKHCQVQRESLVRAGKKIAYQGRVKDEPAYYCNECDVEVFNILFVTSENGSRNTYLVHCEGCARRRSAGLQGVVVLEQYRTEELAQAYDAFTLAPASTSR
Chain of Histone lysine demethylase PHF8 (Q9UPP1 whole entry): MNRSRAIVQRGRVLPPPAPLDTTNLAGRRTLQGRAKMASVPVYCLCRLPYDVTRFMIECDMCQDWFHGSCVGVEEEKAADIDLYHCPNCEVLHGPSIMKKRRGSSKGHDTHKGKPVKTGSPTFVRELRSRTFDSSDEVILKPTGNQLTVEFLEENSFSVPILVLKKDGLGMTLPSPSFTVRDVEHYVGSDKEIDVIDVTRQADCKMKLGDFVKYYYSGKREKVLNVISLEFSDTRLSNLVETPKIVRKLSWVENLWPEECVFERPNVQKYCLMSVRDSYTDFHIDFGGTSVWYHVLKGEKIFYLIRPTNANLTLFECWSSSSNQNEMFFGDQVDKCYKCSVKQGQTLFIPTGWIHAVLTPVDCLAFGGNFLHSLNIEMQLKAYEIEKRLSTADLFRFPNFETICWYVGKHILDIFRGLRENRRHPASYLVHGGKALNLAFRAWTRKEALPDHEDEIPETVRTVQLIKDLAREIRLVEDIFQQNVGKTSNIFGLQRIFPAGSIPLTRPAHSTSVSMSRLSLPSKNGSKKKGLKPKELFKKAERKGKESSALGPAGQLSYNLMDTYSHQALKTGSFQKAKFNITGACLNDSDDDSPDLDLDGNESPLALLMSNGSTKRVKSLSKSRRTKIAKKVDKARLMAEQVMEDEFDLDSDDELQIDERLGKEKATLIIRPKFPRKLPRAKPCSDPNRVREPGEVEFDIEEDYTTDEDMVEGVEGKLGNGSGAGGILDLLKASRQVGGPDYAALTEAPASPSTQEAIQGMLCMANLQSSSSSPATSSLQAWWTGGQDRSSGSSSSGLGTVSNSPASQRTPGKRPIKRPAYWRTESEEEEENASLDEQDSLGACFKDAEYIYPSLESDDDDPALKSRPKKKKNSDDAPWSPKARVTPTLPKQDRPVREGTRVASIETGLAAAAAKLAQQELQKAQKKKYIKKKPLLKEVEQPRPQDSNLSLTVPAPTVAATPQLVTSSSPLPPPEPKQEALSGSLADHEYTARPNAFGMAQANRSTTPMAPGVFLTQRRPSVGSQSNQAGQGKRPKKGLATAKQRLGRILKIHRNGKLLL

In the case of `CN(C)NC(=O)CCC(=O)O`, the IC50 in [1] is 127 µM; on Egl nine homolog 1, greater than 100 µM; in test [2], greater than 100 µM; in [3], greater than 100 µM; in [4] it was 2.1 µM; in [5], greater than 100 µM. Besides, the IC50 in test [6] and in [7] was greater than 100 µM each time.
`C[N+](C)(C)NC(=O)CCC(=O)O`: the IC50 is greater than 100 µM in test [1]; greater than 100 µM on Egl nine homolog 1; greater than 100 µM in test [2]; greater than 100 µM in test [3]; 63 µM in test [8]; greater than 100 µM in test [5]. The values for the IC50 in test [6], in test [9] and in test [7] were greater than 100 µM, 35 µM and greater than 100 µM, respectively.
As for `CNNC(=O)CCC(=O)O`, the IC50 in test [1] is greater than 100 µM; against Egl nine homolog 1, 14.2 µM; in [2] it was greater than 100 µM; in test [3], 4.3 µM; in [8] it was 0.37 µM; in test [5] it was greater than 100 µM. The IC50 was greater than 100 µM in test [6], 3.4 µM in [9] and 1.1 µM in [7].
Regarding `NNC(=O)CCC(=O)O`, the IC50 is greater than 100 µM in test [1]; greater than 100 µM at Egl nine homolog 1; greater than 100 µM in test [2]; 0.2 µM in [3]; 0.25 µM in test [8]; greater than 100 µM in [5]. Also, the results for the IC50 in test [6], in test [9] and in test [7] were greater than 100 µM, 0.48 µM and 0.48 µM, respectively.
Turning to `CN(C)N(C)C(=O)CCC(=O)O`, the IC50 in test [1] was greater than 100 µM; at Egl nine homolog 1, greater than 100 µM; in test [2], greater than 100 µM; in test [3], greater than 100 µM; in test [8] it was 3.7 µM; in [5] it was greater than 100 µM. Besides, the IC50 in test [6] was greater than 100 µM; in test [9] it was 11.5 µM; in [7], greater than 100 µM.
In the case of `CC(C)NC(=O)CCC(=O)O`, the IC50 (in test [1]; at Egl nine homolog 1; in test [2]; in [3]; in test [8]; in test [5]) was greater than 100 µM in each case. The IC50 in test [6], in test [9] and in test [7] was greater than 100 µM throughout.
Turning to `CN(C)OC(=O)CCC(=O)O`, the IC50 in test [1] was greater than 100 µM; against Egl nine homolog 1, 6.3 µM; in test [2], greater than 100 µM; in test [3], greater than 100 µM; in test [8] it was 9.1 µM; in [5], greater than 100 µM. Further, the IC50 in [6] was found to be 41.7 µM; in [9] it was 6.9 µM; in [7] it was 42 µM.
Take `CN(C)NC(=O)CCC(=O)NN(C)C`: the IC50 (in test [1]; on Egl nine homolog 1; in test [2]; in [3]; in test [8]; in test [5]) was greater than 100 µM in each case. Also, the IC50 is greater than 100 µM in [6], 117 µM in test [9] and greater than 100 µM in test [7].
Take `O=C(O)CCC(=O)NO`: the IC50 in [1] was 3 µM; on Egl nine homolog 1 it was 19.6 µM; in [2] it was greater than 100 µM; in [3], 0.4 µM; in [8], 0.43 µM; in test [5], greater than 100 µM. The IC50 was found to be 1.1 µM in test [6], 1.7 µM in test [9] and 1.9 µM in test [7].
In the case of `CC(=O)CC(=O)CCC(=O)O` [SUCCINYLACETONE], the IC50 in test [1] was 12.7 µM; at Egl nine homolog 1, greater than 100 µM; in test [2] it was greater than 100 µM; in test [3], 23.9 µM; in test [8], 0.57 µM; in test [5] it was greater than 100 µM. Further, the IC50 was found to be 16.5 µM in test [6], 2.3 µM in [9] and 4.5 µM in test [7].

By IC50 is commonly meant the concentration at which inhibition is half-maximal.

The values are drawn from ChEMBL document CHEMBL2163321 (J Med Chem, 2012).
